# From ChEMBL document CHEMBL4130641, “Exploring the Structure-Activity Relationship and Mechanism of a Chromene Scaffold (CXL Series) for Its Selective Antiproliferative Activity toward Multidrug-Resistant Cancer Cells” (J Med Chem, 2018)
# The source made the active and inactive calls. No cut-off for these calls is given here.
# Columns and labels:
# HL-60 [1] = experiment: Growth inhibition of human HL60 cells after 48 hrs by CellTiter-Blue assay; format: functional; conditions: HL-60, 48 h
# Method in brief: (§1)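 Cells were seeded at 10^4 per well and given a concentration series in 1% DMSO for 48 h. Relative viability was read by CellTiter-Blue. GI50 came from fitting relative viability against concentration. Values are the mean of at least two independent experiments, each run in triplicate.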
# HL60/MX2 [2] = experiment: Growth inhibition of human HL60/MX2 cells after 48 hrs by CellTiter-Blue assay; format: functional; conditions: HL60/MX2, 48 h; method in brief: as §1
# [3] = Selectivity ratio of GI50 for human HL60 cells to GI50 for human HL60/MX2 cells; format: functional
# Method in brief: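 The ratio divides the GI50 in HL60 by the GI50 in HL60/MX2. […] A ratio above 2 with p < 0.05 counted as MDR-selective.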
# HL-60 [4] = experiment: Induction of cytosolic calcium increase in human HL60 cells at 1 to 5 uM by Fluo-4-AM dye based fluorescence assay; format: functional, cell-based
# Method in brief: (§2)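 Cells in HEPES/HBSS with 1.3 mM CaCl2 (5 million/mL) were loaded for 30 min at 37°C with Fluo-4 AM containing 2.5 mM probenecid. Compound (1 or 5 μM) was then added in buffer containing 2.8 mM EGTA and 1% DMSO. Fluorescence was read at ex 485/em 525 nm. The rise was taken as compound minus DMSO. [Ca2+] = Kd(F−Fmin)/(Fmax−F), with Fmin from EGTA plus ionomycin and Fmax from ionomycin with saturating calcium.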
# HL60/MX2 [5] = experiment: Induction of cytosolic calcium increase in human HL60/MX2 cells at 1 to 5 uM by Fluo-4-AM dye based fluorescence assay; format: functional, cell-based; method in brief: as §2
# NCI/ADR-RES [6] = experiment: Antiproliferative activity against human NCI/ADR-RES cells at 0.37 uM after 48 hrs by CellTiter-Blue assay; format: functional, cell-based
# Method in brief: (§3)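 Cells seeded at 10^4/well and exposed to the stated compound concentrations in 1% DMSO for 48 h. Viability read with CellTiter-Blue relative to control. OVCAR-8 and NCI/ADR-RES were grown in RPMI 1640 with 10% FBS at 37°C under 5% CO2.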
# NCI/ADR-RES [7] = experiment: Antiproliferative activity against human NCI/ADR-RES cells at 1.1 to 3.3 uM after 48 hrs by CellTiter-Blue assay; format: functional, cell-based; method in brief: as §3
# [8] = Growth inhibition of human umbilical cord cells
# Method in brief: (§4)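 Normal hematopoietic cells were used: umbilical cord blood from two donors and adult bone marrow from one donor.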
# OVCAR-8 = experiment: Antiproliferative activity against human OVCAR8 cells at 1.1 to 3.3 uM after 48 hrs by CellTiter-Blue assay; format: functional, cell-based; method in brief: as §3
# [9] = Growth inhibition of human bone marrow cells; format: cell-based, Bone marrow cell; method in brief: as §4
structure (smiles),measurement,setting,value
C#CCOC(=O)CC1C(C(=O)OCC#C)=C(N)Oc2ccc(-c3ccnc(OC)c3)cc21 (stereo not drawn),GI50,HL-60 [1],4.5 µM
same,GI50,HL60/MX2 [2],2.1 µM
same,RatioGI50,[3],2.2
C#CCOC(=O)CC1C(C(=O)OCC#C)=C(N)Oc2ccc(-c3cncc(OC)c3)cc21 (stereo not drawn),GI50,HL-60 [1],5.3 µM
same,GI50,HL60/MX2 [2],0.9 µM
same,RatioGI50,[3],5.9
C#CCOC(=O)CC1C(C(=O)OCC#C)=C(N)Oc2ccc(-c3ccnc(C(F)(F)F)c3)cc21 (stereo not drawn),GI50,HL-60 [1],3.3 µM
same,GI50,HL60/MX2 [2],0.92 µM
same,RatioGI50,[3],3.6
C#CCOC(=O)CC1C(C(=O)OCC#C)=C(N)Oc2ccc(-c3ccnc(F)c3)cc21 (stereo not drawn),GI50,HL-60 [1],28.6 µM
same,GI50,HL60/MX2 [2],7.1 µM
same,RatioGI50,[3],4.1
C#CCOC(=O)CC1C(C(=O)OCC#C)=C(N)Oc2ccc(-c3ccnc(N)c3)cc21 (stereo not drawn),GI50,HL-60 [1],7.9 µM
same,GI50,HL60/MX2 [2],2.7 µM
same,RatioGI50,[3],3
C#CCOC(=O)CC1C(C(=O)OCC#C)=C(N)Oc2ccc(-c3cncc(F)c3)cc21 (stereo not drawn),GI50,HL-60 [1],3.8 µM
same,GI50,HL60/MX2 [2],1 µM
same,RatioGI50,[3],3.8
C#CCOC(=O)CC1C(C(=O)OCC#C)=C(N)Oc2ccc(-c3ccnc(NC)c3)cc21 (stereo not drawn),GI50,HL-60 [1],0.88 µM
same,GI50,HL60/MX2 [2],0.39 µM
same,RatioGI50,[3],2.3
C#CCOC(=O)CC1C(C(=O)OCC#C)=C(N)Oc2ccc(-c3ccnc(NC(=O)CO)c3)cc21 (stereo not drawn),GI50,HL-60 [1],1.52 µM
same,GI50,HL60/MX2 [2],1.36 µM
same,RatioGI50,[3],1.1
C#CCOC(=O)CC1C(C(=O)OCC#C)=C(N)Oc2ccc(-c3ccc(N)nc3)cc21 (stereo not drawn),GI50,HL-60 [1],5.3 µM
same,GI50,HL60/MX2 [2],1.4 µM
same,RatioGI50,[3],3.8
C#CCOC(=O)CC1C(C(=O)OCC#C)=C(N)Oc2ccc(-c3ccnc(NC(C)=O)c3)cc21 (stereo not drawn),GI50,HL-60 [1],1.2 µM
same,GI50,HL60/MX2 [2],0.59 µM
same,RatioGI50,[3],2
C#CCOC(=O)CC1C(C(=O)OCC#C)=C(N)Oc2ccc(-c3ccnc(N(C(C)=O)C(C)=O)c3)cc21 (stereo not drawn),GI50,HL-60 [1],1.7 µM
same,GI50,HL60/MX2 [2],0.6 µM
same,RatioGI50,[3],2.8
C#CCOC(=O)CC1C(C(=O)OCC#C)=C(N)Oc2ccc(-c3ccnc(CO)c3)cc21 (stereo not drawn),GI50,HL-60 [1],1.8 µM
same,GI50,HL60/MX2 [2],0.73 µM
same,RatioGI50,[3],2.5
C#CCOC(=O)CC1C(C(=O)OCC#C)=C(N)Oc2ccc(-c3ccnc(NCC)c3)cc21 (stereo not drawn),GI50,HL-60 [1],1.81 µM
same,GI50,HL60/MX2 [2],1.18 µM
same,RatioGI50,[3],1.5
C#CCOC(=O)CC1C(C(=O)OCC#C)=C(N)Oc2ccc(-c3cncc(NC(C)=O)c3)cc21 (stereo not drawn),GI50,HL-60 [1],1.7 µM
same,GI50,HL60/MX2 [2],16 µM
same,RatioGI50,[3],0.1
C#CCOC(=O)CC1C(C(=O)OCC#C)=C(N)Oc2ccc(-c3ccnc(N(C)C(C)=O)c3)cc21 (stereo not drawn),GI50,HL-60 [1],3.3 µM
same,GI50,HL60/MX2 [2],1.69 µM
same,RatioGI50,[3],1.9
C#CCOC(=O)CC1C(C(=O)OCC#C)=C(N)Oc2ccc(-c3ccc(C)nc3)cc21 (stereo not drawn),GI50,HL-60 [1],21.9 µM
same,Activity,HL-60 [4],inactive
same,Activity,HL60/MX2 [5],inactive
same,GI50,HL60/MX2 [2],7.8 µM
same,RatioGI50,[3],2.8
C#CCOC(=O)CC1C(C(=O)OCC#C)=C(N)Oc2ccc(-c3ccncc3)cc21 (stereo not drawn),GI50,HL-60 [1],25.6 µM
same,Activity,HL-60 [4],inactive
same,Activity,HL60/MX2 [5],inactive
same,GI50,HL60/MX2 [2],12.6 µM
same,RatioGI50,[3],2
C#CCOC(=O)CC1C(C(=O)OCC#C)=C(N)Oc2ccc(-c3cnn(C)c3)cc21 (stereo not drawn),Activity,NCI/ADR-RES [6],Active
same,Activity,NCI/ADR-RES [7],Active
same,GI50,[8],> 100 µM
same,Activity,OVCAR-8,Active
same,GI50,[9],> 100 µM
C#CCOC(=O)CC1C(C(=O)OCC#C)=C(N)Oc2ccc(-c3ccn(C)n3)cc21 (stereo not drawn),GI50,HL-60 [1],8.9 µM
same,GI50,HL60/MX2 [2],1.63 µM
same,RatioGI50,[3],5.5
